Published values gathered from unrelated publications.
Protocols differ between the studies behind these lines.
Cell line: A549

| SMILES | observed | method | time | IC50 |
| --- | --- | --- | --- | --- |
| CC1=C(O)C(=O)C=C2C1=CC=C1[C@@]2(C)CC[C@@]2(C)[C@@H]3C[C@](C)(C(=O)OCCCCCCCO)CC[C@]3(C)CC[C@]12C | cell growth or viability | MTT | 48 h | > 100 µM |
| C=CC(=O)Nc1cc(Nc2nc(N3CCc4sccc4C3)c3cccnc3n2)c(OC)cc1N1CCC(N(C)C)CC1 | cell growth or viability | MTT | – | 0.393 µM |
| O=C(NC(=S)NCc1ccccc1)c1ccc2ccccc2c1 | cell growth or viability | – | 48 h | 5.53 µM |
| CCCCC/C=C/C(=O)CCc1ccc(O)c(OC)c1 | cell growth or viability | SRB | – | 18.6 µM |
| COc1cc2c(Nc3ccc(NC(=O)c4ccccc4)cc3)ncnc2cc1OCCCN1CCOCC1 | cell growth or viability | MTS | 48 h | 3.2 µM |
| O=C(NC(=S)Nc1ccc([N+](=O)[O-])cc1)c1ccc2ccccc2c1 | cell growth or viability | – | 48 h | 5.24 µM |
| COc1cc(N(C)CCN(C)C)c(NC(=O)C=C(C)C)cc1Nc1nc(Nc2cnn(C)c2)c2sccc2n1 | cell growth or viability | MTT | – | 1.56 µM |
| Oc1ccc(-c2csc(Nc3ccc4c(O)ncnc4c3)n2)cc1 | cell growth or viability | MTT | – | 31.2 µM |
| CCN(CC)CCCn1cccc1/C=N/NC(=O)Nc1cc2c(Nc3ccc(F)c(Cl)c3)ncnc2cc1OC | cell growth or viability | MTT | 72 h | 2.38 µM |
| COc1cc(Nc2nccc(-c3cnn4nc(OC)ccc34)n2)cc(C(F)(F)F)c1 | cell growth or viability | ATP luminescence | – | 0.47 µM |
| COc1ccc(NC(=O)Nc2ccc(OCc3nccc(OCC(F)(F)F)c3C)cc2)cc1 | cell growth or viability | MTT | 72 h | 12.5 µM |
| COc1cc2ncnc(Nc3ccc(F)c(Cl)c3)c2cc1NC(=O)N/N=C/c1cccn1CCCN1CCCC1 | cell growth or viability | MTT | 72 h | 2.45 µM |
| CCOc1ccc(/C=C2\SC(=S)N(CC(=O)Nc3ccccc3)C2=O)cc1 | cell growth or viability | MTT | – | 10.3 µM |
| COc1ccccc1NCCCNCC(O)COc1cccc2[nH]c3ccccc3c12 (stereo not shown) | cell growth or viability | CCK-8 | 72 h | 10.8 µM |
| Cc1ccc(-c2nn(-c3ccc(S(C)(=O)=O)cc3)cc2/C=N\N=c2/[nH]c(-c3ccc([N+](=O)[O-])cc3)cs2)cc1 | cell growth or viability | MTT | 48 h | 57.6 µM |
| COc1c(C)cnc(COc2ccc(NC(=O)Nc3cccc(C(F)(F)F)c3)cc2)c1C | cell growth or viability | MTT | 72 h | 20.2 µM |
| O=C1NCCc2[nH]c(-c3ccncc3)cc21 | cell growth or viability | – | – | > 10 µM |
| Nc1ccn([C@@H]2O[C@H](CO)[C@@H](O)C2(F)F)c(=O)n1 | cell growth or viability | CCK-8 | 72 h | 0.0151 µM |
| COc1ccccc1/C=C/CNCC(O)COc1ccc(C2CCCCC2)cc1 (stereo not shown) | cell growth or viability | CCK-8 | 72 h | 11.2 µM |
| CN(C)C/C=N/NC(=O)Nc1cc2c(Nc3ccc(F)c(Cl)c3)ncnc2cc1O[C@H]1CCOC1 | cell growth or viability | MTT | 72 h | 5.38 µM |
| COc1cc(/C=C/C(=O)C(=Cc2cccc(OC)c2OC)C(=O)/C=C/c2ccc(O)c(OC)c2)ccc1O | colony formation | – | 9 days | ~0.4 µM |
| Cc1ccc(NC(=O)NNC(=O)c2ccc(Nc3nccc(-c4cccnc4)n3)cc2)cc1 | cell growth or viability | MTT | 24 h | 8.38 µM |
